The target of data set [1] is T1, ATP-dependent translocase ABCB1 (Homo sapiens, UniProt P08183). Description: Ratio of rhodamine123 uptake in MDR1 transfected cells vs parental L5178Y cells at 30 uM. It counts as functional, cell-based. Particulars: mouse. The procedure, abridged:
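Fluorescence activity ratio at 30 µM compound. L5178Y parental and L5178YvMDR cells (2 × 10⁶/mL, serum-free McCoy's 5A) preincubated 10 min at room temperature with compound, then rhodamine 123 (5.2 µM final) added for 20 min at 37 °C. After two PBS washes, 1 × 10⁴ cells read by flow cytometry. Ratio calculated from uptake in treated versus untreated control cells. Mean of two determinations.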

Data set [2] addresses T1, ATP-dependent translocase ABCB1. Description: Inhibition of P-glycoprotein. The procedure, abridged:
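Rhodamine 123 uptake in L5178YvMDR mouse T-lymphoma cells and the parental line, 2 × 10⁶ cells/mL in serum-free McCoy's 5A. Compound preincubated 10 min at room temperature, then rhodamine 123 (5.2 µM final) added for 20 min at 37 °C. Cells washed twice in PBS and 1 × 10⁴ cells read by flow cytometry. IC50 taken from sigmoidal curve of fluorescence activity ratio versus concentration. Mean of two determinations.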

Another data set deals with L5178Y. Description: Cytotoxicity against mouse L5178Y cell line. The class given is functional, cell-based. The procedure, abridged:
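MTT assay on L5178Y mouse T-lymphoma parental cells or the L5178YvMDR (mdr1-transfected) subline. Compound-treated cells cultured 48 h at 37 °C under 5% CO2. MTT added (0.5 mg/mL final) for another 4 h at 37 °C. Formazan dissolved in 10% SDS in 0.01 M HCl overnight, then absorbance read. Absorbance corrected for cell control and compound, IC50 taken from sigmoidal curve. Mean of two determinations.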

The structures appear in SMILES notation.

T1 sequence (P08183 whole entry): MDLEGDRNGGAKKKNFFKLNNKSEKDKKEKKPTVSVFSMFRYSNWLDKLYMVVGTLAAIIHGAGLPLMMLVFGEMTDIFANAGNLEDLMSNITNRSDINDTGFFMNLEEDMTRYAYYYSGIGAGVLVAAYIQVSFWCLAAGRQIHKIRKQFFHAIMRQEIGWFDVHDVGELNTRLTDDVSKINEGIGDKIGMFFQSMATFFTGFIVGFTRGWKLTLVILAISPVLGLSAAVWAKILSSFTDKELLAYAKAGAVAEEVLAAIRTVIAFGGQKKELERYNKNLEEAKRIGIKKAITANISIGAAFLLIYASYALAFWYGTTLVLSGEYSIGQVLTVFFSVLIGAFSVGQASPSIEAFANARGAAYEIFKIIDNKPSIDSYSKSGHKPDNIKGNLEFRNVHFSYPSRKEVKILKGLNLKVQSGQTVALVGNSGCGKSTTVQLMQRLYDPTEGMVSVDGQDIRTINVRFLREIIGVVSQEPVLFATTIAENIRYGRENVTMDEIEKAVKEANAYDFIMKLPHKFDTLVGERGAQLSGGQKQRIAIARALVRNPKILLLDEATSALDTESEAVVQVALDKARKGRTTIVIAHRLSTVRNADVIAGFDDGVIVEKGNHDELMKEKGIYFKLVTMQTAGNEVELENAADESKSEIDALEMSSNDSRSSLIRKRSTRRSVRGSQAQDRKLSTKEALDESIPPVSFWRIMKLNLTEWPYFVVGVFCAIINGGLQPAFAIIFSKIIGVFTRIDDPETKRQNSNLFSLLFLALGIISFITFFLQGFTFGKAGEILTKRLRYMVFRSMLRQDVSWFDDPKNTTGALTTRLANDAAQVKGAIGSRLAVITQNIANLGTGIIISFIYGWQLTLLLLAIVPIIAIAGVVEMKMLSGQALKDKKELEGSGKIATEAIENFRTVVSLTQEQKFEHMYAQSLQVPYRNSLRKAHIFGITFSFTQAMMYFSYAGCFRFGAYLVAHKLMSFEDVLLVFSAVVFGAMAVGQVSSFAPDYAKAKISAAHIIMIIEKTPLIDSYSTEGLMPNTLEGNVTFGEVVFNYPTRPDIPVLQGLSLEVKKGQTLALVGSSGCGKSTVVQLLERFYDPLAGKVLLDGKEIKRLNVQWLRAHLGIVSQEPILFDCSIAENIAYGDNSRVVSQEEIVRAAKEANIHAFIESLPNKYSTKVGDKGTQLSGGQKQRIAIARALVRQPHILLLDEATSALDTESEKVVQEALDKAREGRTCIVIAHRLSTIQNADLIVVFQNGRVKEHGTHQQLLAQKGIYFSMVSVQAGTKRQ

The IC50 is the point on the concentration scale where inhibition reaches its midpoint. The low end stands for higher potency, the high end for lower potency. For `COC(=O)N1C2C3C4N(C(=O)OC)C5C(C1[C@]5(CO)[C@H]3c1ccccc1)[C@@H](c1ccccc1)[C@@]24CO`, in data set [1], the Ratio came out at 21.6. Moreover, the IC50 in data set [2] turned out to be 3.8 µM.

With `O=C(Oc1ccccc1)N1C2C3C4N(C(=O)Oc5ccccc5)C5C(C1[C@]5(CO)[C@H]3c1ccccc1)[C@@H](c1ccccc1)[C@@]24CO`, the Ratio in data set [1] was found to be 30.8. Moreover, the results for the IC50 (in data set [2]; with L5178Y) were under 1 µM and 12.7 µM, respectively.

On to `CC(C)(C)OC(=O)N1C2C3C4N(C(=O)OC(C)(C)C)C5C(C1[C@]5(CO)[C@H]3c1ccccc1)[C@@H](c1ccccc1)[C@@]24CO`, for which the Ratio in data set [1] came out at 33. The IC50 in data set [2] was found to be 6.1 µM; in the data set on L5178Y it was 2.5 µM.

For the compound `OC[C@]12C3C4C1N(Cc1ccccc1)C1C(C(N3Cc3ccccc3)[C@]1(CO)[C@H]4c1ccccc1)[C@H]2c1ccccc1`, the Ratio in data set [1] is 26.5. The 50% inhibitory concentration (IC50) was under 1 µM in data set [2] and 11.9 µM in the data set on L5178Y.

Turning to `CN1C2C3C4N(C)C5C(C1[C@]5(CO)[C@H]3c1ccccc1)[C@@H](c1ccccc1)[C@@]24CO`, in data set [1], the Ratio turned out to be 34.3. The IC50 in data set [2] was found to be 17.6 µM; in the data set with L5178Y, 7.1 µM.

The values above are taken from ChEMBL document CHEMBL1147656, “Biological evaluation of bishydroxymethyl-substituted cage dimeric 1,4-dihydropyridines as a novel class of p-glycoprotein modulating agents in cancer cells” (J Med Chem, 2006).
